Results as given in ChEMBL document CHEMBL1126156, “Multivariate analysis by the minimum spanning tree method of the structural determinants of diphenylethylenes and triphenylacrylonitriles implicated in estrogen receptor binding, protein kinase C activity, and MCF7 cell proliferation” (J Med Chem, 1992).

Tests used:
[1] = tested on: MCF7S; assay: Cytostatic activity against MCF-7 cell proliferation.; type: functional, Homo sapiens; set-up: concentration or dose not given beside the values
Outline: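 MCF-7 cells in phenol red-free charcoal-treated medium given 10⁻⁶ M E2 plus test compound (3–10 μM), 6 days of growth. DNA expressed as percent of E2-treated cells. IC30 is the concentration giving 30% inhibition. Percent inhibition taken at 10⁻⁵ M, or at 10⁻⁶ M in a second series. Means of two experiments.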

[2] = tested on: MCF7S; assay: Agonistic activity in MCF-7 cell proliferation.; type: functional, Homo sapiens
Outline: (§1)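 MCF-7 cells grown in phenol red-free medium with 5% dextran-coated charcoal-treated serum, tested 10 pM to 1 μM. DNA content read after growth. Agonism expressed relative to the maximum response with E2 (=100%), whatever the concentration. EC50 (50% of maximum response) taken from two separate experiments.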

[3] = species on record: Rattus norvegicus; assay: Percent stimulation or inhibition of protein kinase C III activity for protamine sulfate in the presence of EGTA.; set-up: concentration or dose not given beside the values; settings: values are per cent of control
Outline: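 Rat brain type III (α) PKC, purified, with protamine sulfate as substrate and 0.5 mM EGTA in place of Ca2+, phosphatidylserine and diolein; 5 mM magnesium acetate, 10 μM [32P]ATP. Most compounds at 10⁻⁴ M; percent of control activity.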

[4] = target: T1, Protein kinase C, PKC; classical (Rattus norvegicus) (UniProt P05696+P68403+P63319); assay: The percent stimulation or inhibition of protein kinase C III activity was determined for phosphatidylserine (PS) and diolein(PS+DO) in the presence of [Ca2+]; type: protein assay; set-up: concentration or dose not given beside the values; settings: values are per cent of control
Outline: (§2)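 Type III (α) PKC purified from rat brain soluble fraction, assayed with calf thymus H1 histone, 0.1 mM Ca2+, 5 mM magnesium acetate, 10 μM [32P]ATP, 2 μg/mL phosphatidylserine plus 0.2 μg/mL diolein. Compounds mostly at 10⁻⁴ M; activity expressed as percent of control.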

[5] = target: T1, Protein kinase C, PKC; classical (Rattus norvegicus); assay: Percent stimulation or inhibition of protein kinase C III activity for phosphatidylserine (PS) in the presence of [Ca2+].; type: protein assay; set-up: concentration or dose not given beside the values; settings: values are per cent of control
Outline: (§3)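 Purified type III (α) PKC from rat brain soluble fraction. Substrate calf thymus H1 histone with 0.1 mM Ca2+, 5 mM magnesium acetate, 10 μM [32P]ATP and 2 μg/mL phosphatidylserine, no diolein. Most compounds at 10⁻⁴ M, given as percent of control activity.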

[6] = target: T1, Protein kinase C, PKC; classical (Rattus norvegicus); assay: Percent stimulation or inhibition of protein kinase C with [Ca2+] for phosphatidylserine and diolein(PS+DO); type: protein assay; set-up: concentration or dose not given beside the values; settings: values are per cent of control; outline: as §2
[7] = target: T1, Protein kinase C, PKC; classical (Rattus norvegicus); assay: Percent stimulation or inhibition of protein kinase C with [Ca2+] for phosphatidylserine (PS); type: protein assay; outline: as §3
[8] = tested on: BT-20; assay: Cytotoxic effect on ER-negative BT20 cell proliferation; type: functional, Homo sapiens; set-up: concentration or dose not given beside the values
Outline: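 ER-negative BT20 cells, no E2, test compound at 3–10 μM for 6 days. DNA read as percent of untreated control. IC30 is the concentration inhibiting growth by 30%; percent inhibition taken at 10⁻⁵ M. Means of two experiments, triplicate wells.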

[9] = target: Estrogen receptor (Bos taurus) (UniProt Q9XSB5+P49884); assay: Relative binding affinity for calf uterus estrogen receptor after 2 hr at 0 degree C; type: protein assay
Outline: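 Calf uterus cytosol ER incubated 2 h at 0 °C with [6,7-3H]-17β-estradiol and competitor. RBA given relative to estradiol (=100%), mean of at least four determinations.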

[10] = tested on: MCF7S; assay: Antagonist activity against MCF-7 cell proliferation; type: functional, Homo sapiens
Outline: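 Phenol red-free MCF-7 cultures with 5% dextran-coated charcoal-treated serum, stimulated by 0.1 nM E2. Proliferation read as DNA content after 8 days relative to E2 alone. Percent antagonism is the inhibition at 10⁻⁶ M test compound versus 10⁻¹⁰ M E2. IC50 (50% of maximum response) from two separate experiments.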

[11] = tested on: MCF7S; assay: Agonist activity against MCF-7 cell proliferation; type: functional, cell-based; settings: Homo sapiens; outline: as §1

SMILES | Inhibition [1] [%] | Agonism [2] [%] | residual activity [3] [%] | residual activity [4] [%] | residual activity [5] [%] | residual activity [6] [%] | residual activity [7] [%] | Inhibition [8] [%] | RBA [9] [%] | Antagonism [10] [%] | EC50 [11] [nM] | residual activity ([7]; values are per cent of control) [%]
Cc1ccc(/C(=C(/C#N)c2ccccc2)c2ccc(O)cc2)cc1 | 38 | 55 | 77 | 95 | 107 | – | – | – | – | – | – | –
Cc1ccc(/C(=C(/C#N)c2ccc(O)cc2)c2ccc(O)cc2)cc1 | 35 | 69 | 90 | 80 | 113 | – | – | – | – | – | – | –
COc1ccc(C(=C(C#N)c2ccccc2)c2ccc(OC)cc2)cc1 | 8 | 34 | 92 | 100 | 98 | – | – | – | – | – | – | –
N#C/C(=C(\c1ccccc1)c1ccc(O)cc1)c1ccc(O)cc1 | 30 | 100 | 68 | 91 | 97 | – | – | – | – | – | – | –
N#CC(=C(c1ccc(O)cc1)c1ccc(O)cc1)c1ccccc1 | 30 | 62 | 50 | 42 | 94 | – | – | – | – | – | – | –
CC(C)Oc1ccc(/C(=C(/C#N)c2ccccc2)c2ccc(O)cc2)cc1 | 57 | 22 | – | – | – | 94 | 170 | – | – | – | – | –
N#C/C(=C(/c1ccccc1)c1ccc(O)cc1)c1ccccc1 | 12 | 94 | 94 | 104 | 96 | – | – | – | – | – | – | –
N#CC(=C(c1ccccc1)c1ccccc1)c1ccccc1 | 16 | 68 | 106 | 106 | 126 | – | – | – | – | – | – | –
N#CC(=C(c1ccccc1)c1ccccc1)c1ccc(O)cc1 | 8 | 90 | 103 | 113 | 92 | – | – | – | – | – | – | –
N#C/C(=C(\c1ccccc1)c1ccc(O)cc1)c1ccccc1 | 30 | 99 | 90 | – | 107 | 87 | – | – | – | – | – | –
Oc1ccc(C(=C2CCCC2)c2ccc(O)cc2)cc1 | 6 | 100 | 40 | 42 | – | – | – | 10 | 23 | 1 | 130 | –
CC(C)Oc1ccc(/C(=C(\C#N)c2ccccc2)c2ccc(O)cc2)cc1 | 61 | 33 | 86 | 101 | 138 | – | – | – | – | – | – | –
CN(C)Cc1cc(C(=C(C#N)c2ccccc2)c2ccc(O)c(CN(C)C)c2)ccc1O | 36 | 31 | – | – | – | – | – | – | – | – | – | 26
CCN(CC)CCOc1ccc(/C(=C(\C#N)c2ccccc2)c2ccc(O)cc2)cc1 | 89 | 12 | 88 | 1 | 10 | – | – | – | – | – | – | –
N#C/C(=C(/c1ccccc1)c1ccc(O)cc1)c1ccc(O)cc1 | 17 | 98 | 86 | 87 | 94 | – | – | – | – | – | – | –
N#CC(=C(c1ccc(O)cc1)c1ccc(O)cc1)c1ccc(O)cc1 | 39 | 85 | 33 | 32 | 38 | – | – | – | – | – | – | –
Oc1ccc(C(=C2CCCCCC2)c2ccc(O)cc2)cc1 | 16 | 96 | 93 | 71 | – | – | – | 20 | 17 | 21 | 2.65 | –
COc1ccc(/C(=C(/C#N)c2ccccc2)c2ccc(O)cc2)cc1 | 13 | 25 | – | – | 100 | 100 | 100 | – | – | – | – | –
C[C@]12CC[C@@H]3c4ccc(O)cc4CC[C@H]3[C@@H]1CC[C@@H]2O [ESTRADIOL] | 25 | 100 | 99 | 89 | 77 | – | – | – | – | – | – | –
CCN(CC)CCOc1ccc(C(=C(C#N)c2ccccc2)c2ccc(OCCN(CC)CC)cc2)cc1 | 94 | 62 | 101 | 10 | 20 | – | – | – | – | – | – | –
COc1ccc(/C(=C(\C#N)c2ccccc2)c2ccc(O)cc2)cc1 | 36 | 26 | 100 | 100 | 100 | – | – | – | – | – | – | –
CCC(=C(c1ccc(O)cc1)c1ccc(OCCN(C)C)cc1)c1ccccc1 | 81 | 10 | 94 | 2 | 27 | – | – | – | – | – | – | –
Cc1ccc(C(C#N)=C(c2ccc(O)cc2)c2ccc(O)cc2)cc1 | 38 | 71 | 46 | 38 | 84 | – | – | – | – | – | – | –
CC/C(=C(\c1ccccc1)c1ccc(OCCN(C)C)cc1)c1ccccc1 [TAMOXIFEN] | 49 | 21 | 107 | – | 49 | 21 | – | – | – | – | – | –
CCN(CC)CCOc1ccc(C(C#N)=C(c2ccccc2)c2ccccc2)cc1 | 53 | 71 | 96 | 20 | 43 | – | – | – | – | – | – | –
CC(C)Oc1ccc(C(=C(C#N)c2ccccc2)c2ccc(OC(C)C)cc2)cc1 | 32 | 40 | 100 | 100 | 100 | – | – | – | – | – | – | –
Oc1ccc(C(=C2CCCCC2)c2ccc(O)cc2)cc1 | 12 | 97 | 91 | 81 | 111 | – | – | 12 | 26 | 23 | 4.51 | –
